In brackets after ≈: the same amount, converted by molar mass.
Columns and labels:
[1] = test system: Mycolicibacterium smegmatis; assay: Antibiofilm activity against Mycobacterium smegmatis mc2 155 ATCC 700084 assessed as inhibition of biofilm formation measured after 24 hrs by crystal violet reporter assay; format: functional, organism-based; details: MC2 155 ATCC 700084, 24 h
[2] = test system: Mycolicibacterium smegmatis; assay: Antibiofilm activity against Mycobacterium smegmatis mc2 155 ATCC 700084 assessed as dispersion of preformed biofilms measured after 24 hrs by crystal violet reporter assay; format: functional, organism-based; details: MC2 155 ATCC 700084, 24 h
Outline: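 Cultures (48 h) diluted to 0.01 in M9 minimal salts with glucose, MgSO4 and CaCl2 in PVC plates. Biofilm grown stationary at 37 °C for 48 h, washed, then fresh medium with compound added for 24 h at 37 °C. Stained with 0.1% crystal violet 30 min, solubilised in 95% ethanol, OD540 read. Media blanks subtracted. Dispersion calculated against untreated biofilm wells. At least three repeats.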

[3] = test system: Mycolicibacterium smegmatis; assay: Potentiation of Cefotaxime-induced antibacterial activity against Mycobacterium smegmatis mc2 155 ATCC 700084 assessed as fold reduction in Cefotaxime MIC at 60 uM incubated for 48 hrs by alamarblue dye based broth microdilution method; format: functional
Outline: (§1)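 Inoculum from 48 h cultures set to 5 x 10^5 CFU/mL in 7H9 + ADC and pre-dosed with compound from DMSO stock at fixed concentration. β-lactam two-fold serially diluted from top concentration, with an antibiotic-only control series. Stationary 37 °C for 48 h, then alamarBlue for 8 h. MIC is the lowest blue (non-viable) well. Fold reduction is relative to the antibiotic-only MIC. Duplicates, at least two repeats.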

[4] = test system: Mycolicibacterium smegmatis; assay: Potentiation of Ampicillin-induced antibacterial activity against Mycobacterium smegmatis mc2 155 ATCC 700084 assessed as fold reduction in Ampicillin MIC at 60 uM incubated for 48 hrs by alamarblue dye based broth microdilution method; format: functional; outline: as §1
[5] = test system: Mycolicibacterium smegmatis; assay: Potentiation of Ampicillin-induced antibacterial activity against Mycobacterium smegmatis mc2 155 ATCC 700084 assessed as Ampicillin MIC at 60 uM incubated for 48 hrs by alamarblue dye based broth microdilution method (reference value: 128 ug/ml); format: functional; outline: as §1
[6] = test system: Mycolicibacterium smegmatis; assay: Potentiation of Cefoxitin-induced antibacterial activity against Mycobacterium smegmatis mc2 155 ATCC 700084 assessed as Cefoxitin MIC at 60 uM incubated for 48 hrs by alamarblue dye based broth microdilution method (reference value: 16 ug/ml); format: functional; outline: as §1
[7] = test system: Mycolicibacterium smegmatis; assay: Potentiation of Cefotaxime-induced antibacterial activity against Mycobacterium smegmatis mc2 155 ATCC 700084 assessed as Cefotaxime MIC at 60 uM incubated for 48 hrs by alamarblue dye based broth microdilution method (reference value: 128 ug/ml); format: functional; outline: as §1
[8] = test system: Mycolicibacterium smegmatis; assay: Potentiation of Cefoxitin-induced antibacterial activity against Mycobacterium smegmatis mc2 155 ATCC 700084 assessed as fold reduction in Cefoxitin MIC at 60 uM incubated for 48 hrs by alamarblue dye based broth microdilution method; format: functional; outline: as §1
[9] = test system: Mycolicibacterium smegmatis; assay: Potentiation of Ceftazidime-induced antibacterial activity against Mycobacterium smegmatis mc2 155 ATCC 700084 assessed as Ceftazidime MIC at 60 uM incubated for 48 hrs by alamarblue dye based broth microdilution method (reference value: 512 ug/ml); format: functional; outline: as §1
[10] = Hemolytic activity in sheep RBC assessed as hemolysis at 500 uM measured after 1 hr by UV spectrometer analysis; format: ADME, cell-based, Ovis aries, Erythrocyte; details: sheep red blood cells (erythrocytes), read-out: Activity
Outline: (§2)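 Mechanically defibrinated sheep blood was centrifuged, and the cells were washed and resuspended in PBS three times, then diluted 10-fold. Compound was added from DMSO stock. Controls were 1% Triton X (100% lysis) and PBS (zero lysis). Samples were incubated 1 h at 37 °C with shaking at 200 rpm, then centrifuged. Supernatant was diluted 40-fold in distilled water and read at A540. Run in duplicate, repeated at least twice.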

[11] = test system: Mycolicibacterium smegmatis; assay: Antibacterial activity against Mycobacterium smegmatis mc2 155 ATCC 700084 assessed as inhibition of bacterial growth incubated for 48 hrs by alamarblue dye based broth microdilution method; format: functional
Outline: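 Inoculum from 48 h cultures set to 5 x 10^5 CFU/mL in 7H9 + ADC. Compound in DMSO two-fold serially diluted from 200 µM top concentration. Stationary 37 °C for 48 h, then alamarBlue for 8 h at 37 °C. MIC is the lowest concentration with no viable bacteria (blue, not pink). Duplicate wells, at least two independent repeats.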

[12] = test system: Mycolicibacterium smegmatis; assay: Potentiation of Ceftazidime-induced antibacterial activity against Mycobacterium smegmatis mc2 155 ATCC 700084 assessed as fold reduction in Ceftazidime MIC at 60 uM incubated for 48 hrs by alamarblue dye based broth microdilution method; format: functional; outline: as §1
[13] = test system: Mycolicibacterium smegmatis; assay: Potentiation of oxacillin-induced antibacterial activity against Mycobacterium smegmatis mc2 155 ATCC 700084 assessed as fold reduction in oxacillin MIC at 60 uM incubated for 48 hrs by alamarblue dye based broth microdilution method; format: functional; outline: as §1
[14] = test system: Mycolicibacterium smegmatis; assay: Potentiation of Oxacillin-induced antibacterial activity against Mycobacterium smegmatis mc2 155 ATCC 700084 assessed as Oxacillin MIC at 60 uM incubated for 48 hrs by alamarblue dye based broth microdilution method (Rvb =512 ug/ml); format: functional; outline: as §1
[15] = Hemolytic activity in sheep RBC assessed as hemolysis at 200 uM measured after 1 hr by UV spectrometer analysis; format: ADME, cell-based, Ovis aries, Erythrocyte; details: sheep red blood cells (erythrocytes), read-out: Activity; outline: as §2

Nc1nccc(-c2c[nH]c3ccc(Cl)cc23)n1
IC50 [1]: 18.3 µM | EC50 [2]: > 50 µM

Brc1ccc2[nH]cc(-c3ccnc(NCc4ccccc4)n3)c2c1
fold change (FC) [3]: 2 | fold change (FC) [4]: 2 | MIC [5]: 64 µg/mL | MIC [6]: 16 µg/mL | IC50 [1]: 6.9 µM | EC50 [2]: 28.3 µM | MIC [7]: 64 µg/mL | fold change (FC) [8]: 0 | MIC [9]: 512 µg/mL | hemolysis at 1 h, 500 µM [10]: 32% | MIC [11]: ≥ 200 µM | fold change (FC) [12]: 0 | fold change (FC) [13]: 2 | MIC [14]: 256 µg/mL | hemolysis at 1 h, 200 µM [15]: 9%

Nc1nccc(-c2c[nH]c3ccc(I)cc23)n1
fold change (FC) [3]: 2 | fold change (FC) [4]: 0 | MIC [5]: 128 µg/mL | MIC [6]: 16 µg/mL | IC50 [1]: 13.1 µM | EC50 [2]: 28.1 µM | MIC [7]: 64 µg/mL | fold change (FC) [8]: 0 | MIC [9]: 512 µg/mL | MIC [11]: ≥ 200 µM | fold change (FC) [12]: 0 | fold change (FC) [13]: 0 | MIC [14]: 512 µg/mL

CCn1cc(-c2ccnc(N)n2)c2ccc(Br)cc21
IC50 [1]: 39.1 µM | EC50 [2]: > 50 µM

Nc1nccc(-c2c[nH]c3ccc(Br)cc23)n1 [MERIDIANIN C]
IC50 [1]: 22.7 µM | EC50 [2]: > 50 µM

CCCCn1cc(-c2ccnc(N)n2)c2ccc(Br)cc21
IC50 [1]: > 50 µM | EC50 [2]: > 50 µM | hemolysis at 1 h, 500 µM [10]: 73% | hemolysis at 1 h, 200 µM [15]: 56%

Cn1cc(-c2ccnc(N)n2)c2cc(Br)ccc21
fold change (FC) [3]: 8 | fold change (FC) [4]: 4 | MIC [5]: 32 µg/mL | MIC [6]: 8 µg/mL | IC50 [1]: 27.8 µM | EC50 [2]: > 50 µM | MIC [7]: 16 µg/mL | fold change (FC) [8]: 2 | MIC [9]: 64 µg/mL | MIC [11]: ≥ 200 µM | fold change (FC) [12]: 8 | fold change (FC) [13]: 2 | MIC [14]: 256 µg/mL

Nc1nccc(-c2cn(Cc3ccccc3)c3cc(Br)ccc23)n1
IC50 [1]: 27.3 µM | EC50 [2]: > 50 µM

Nc1ncc(-c2c[nH]c3ccc(Cl)cc23)[nH]1
IC50 [1]: 16 µM | EC50 [2]: > 50 µM

CCn1cc(-c2ccnc(N)n2)c2cc(Br)ccc21
IC50 [1]: 37.1 µM | EC50 [2]: > 50 µM

Nc1ncc(-c2c[nH]c3cc(Cl)ccc23)[nH]1
IC50 [1]: 10.3 µM | EC50 [2]: 33.7 µM

CCCCn1cc(-c2ccnc(N)n2)c2cc(Br)ccc21
IC50 [1]: 22.7 µM | EC50 [2]: > 50 µM

Nc1nccc(-c2c[nH]c3c(Br)cccc23)n1
IC50 [1]: 26 µM | EC50 [2]: > 50 µM

CCCn1cc(-c2ccnc(N)n2)c2ccc(Br)cc21
IC50 [1]: 34.5 µM | EC50 [2]: > 50 µM

Cn1cc(-c2ccnc(N)n2)c2ccc(Br)cc21
IC50 [1]: 26.7 µM | EC50 [2]: > 50 µM

CCCCCn1cc(-c2ccnc(N)n2)c2cc(Br)ccc21
IC50 [1]: > 50 µM | EC50 [2]: > 50 µM

CC(C)Cn1cc(-c2ccnc(N)n2)c2ccc(Br)cc21
IC50 [1]: 50.4 µM | EC50 [2]: > 50 µM

Nc1nccc(-c2c[nH]c3cccc(Br)c23)n1
IC50 [1]: > 50 µM | EC50 [2]: > 50 µM

Nc1nccc(-c2c[nH]c3ccc(F)cc23)n1
IC50 [1]: 16 µM | EC50 [2]: > 50 µM

CCNc1nccc(-c2c[nH]c3ccc(Br)cc23)n1
fold change (FC) [3]: 0 | fold change (FC) [4]: 2 | MIC [5]: 64 µg/mL | MIC [6]: 16 µg/mL | IC50 [1]: 14.2 µM | EC50 [2]: 39.3 µM | MIC [7]: 128 µg/mL | fold change (FC) [8]: 0 | MIC [9]: 512 µg/mL | MIC [11]: ≥ 200 µM | fold change (FC) [12]: 0 | fold change (FC) [13]: 0 | MIC [14]: 512 µg/mL

CCCn1cc(-c2ccnc(N)n2)c2cc(Br)ccc21
IC50 [1]: 15.1 µM | EC50 [2]: > 50 µM

Nc1nccc(-c2c[nH]c3cc(Cl)ccc23)n1
IC50 [1]: 26.6 µM | EC50 [2]: > 50 µM

Nc1nccc(-c2c[nH]c3cc(F)ccc23)n1
IC50 [1]: 21.6 µM | EC50 [2]: > 50 µM

Cc1ccc2[nH]cc(-c3ccnc(N)n3)c2c1
IC50 [1]: 15.7 µM | EC50 [2]: > 50 µM

Nc1ncc(-c2c[nH]c3ccc(F)cc23)[nH]1
IC50 [1]: 40.2 µM | EC50 [2]: > 50 µM

Nc1nccc(-c2c[nH]c3cc(I)ccc23)n1
fold change (FC) [3]: 0 | fold change (FC) [4]: 0 | MIC [5]: 128 µg/mL | MIC [6]: 16 µg/mL | IC50 [1]: 13.2 µM | EC50 [2]: 29.4 µM | MIC [7]: 128 µg/mL | fold change (FC) [8]: 0 | MIC [9]: 512 µg/mL | MIC [11]: ≥ 200 µM | fold change (FC) [12]: 0 | fold change (FC) [13]: 0 | MIC [14]: 512 µg/mL

CNc1nccc(-c2c[nH]c3ccc(Br)cc23)n1
fold change (FC) [3]: 2 | fold change (FC) [4]: 2 | MIC [5]: 64 µg/mL | MIC [6]: 16 µg/mL | IC50 [1]: 25.5 µM | EC50 [2]: 45 µM | MIC [7]: 64 µg/mL | fold change (FC) [8]: 0 | MIC [9]: 512 µg/mL | MIC [11]: ≥ 200 µM | fold change (FC) [12]: 0 | fold change (FC) [13]: 2 | MIC [14]: 256 µg/mL

CN(C)c1nccc(-c2c[nH]c3ccc(Br)cc23)n1
fold change (FC) [3]: 0 | fold change (FC) [4]: 2 | MIC [5]: 64 µg/mL | MIC [6]: 16 µg/mL | IC50 [1]: 14.3 µM | EC50 [2]: 35.7 µM | MIC [7]: 128 µg/mL | fold change (FC) [8]: 0 | MIC [9]: 512 µg/mL | MIC [11]: ≥ 200 µM | fold change (FC) [12]: 0 | fold change (FC) [13]: 0 | MIC [14]: 512 µg/mL

CCCn1cc(-c2ccnc(N)n2)c2ccc(I)cc21
IC50 [1]: > 50 µM | EC50 [2]: > 50 µM

Nc1nccc(-c2c[nH]c3ccccc23)n1
IC50 [1]: 29.5 µM | EC50 [2]: > 50 µM

CC(C)Cn1cc(-c2ccnc(N)n2)c2cc(Br)ccc21
IC50 [1]: 14.9 µM | EC50 [2]: > 50 µM

Nc1nccc(-c2c[nH]c3cc(Br)ccc23)n1 [MERIDIANIN D]
fold change (FC) [3]: 0 | fold change (FC) [4]: 0 | IC50 [1]: 21.5 µM | EC50 [2]: 51 µM | fold change (FC) [8]: 0 | hemolysis at 1 h, 500 µM [10]: 13% | MIC [11]: 200 µM (≈ 57.8 µg/mL) | fold change (FC) [12]: 0 | fold change (FC) [13]: 0 | hemolysis at 1 h, 200 µM [15]: 8%

Nc1nc(-c2c[nH]c3ccc(Br)cc23)c[nH]1
IC50 [1]: 9.5 µM | EC50 [2]: > 50 µM | MIC [11]: 100 µM (≈ 27.7 µg/mL)

From ChEMBL document CHEMBL4699393, “Meridianin D analogues possess antibiofilm activity against Mycobacterium smegmatis” (RSC Med Chem, 2020)
